Assay results reported in ChEMBL document CHEMBL3102806, “1,2,4-Triazole/oxime hybrids as new strategy for nitric oxide donors: Synthesis, anti-inflammatory, ulceroginicity and antiproliferative activities” (Eur J Med Chem, 2014).

What was measured:
Rattus norvegicus [1] = assay: Antiinflammatory activity in albino rat assessed as inhibition of carrageenan-induced paw edema at 0.28 mmol/kg, po administered 30 mins prior to carrageenan-challenge measured after 2 hrs relative to control; format: functional
Outline: (§1)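 Male albino rats in groups of four were fasted 24 h with water allowed. Dosing was oral at 0.28 mmol/kg, suspended in 0.5% w/v CMC; controls got CMC alone. After 30 min, 0.1 ml of 1% carrageenan in saline went subplantar into the right hind paw and saline into the left. Paw thickness was read by caliper before and at 1–5 h. % inhibition = [(VR−VL)control−(VR−VL)treated]/(VR−VL)control ×100. Mean ± SEM, n = 4, one-way ANOVA vs control.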

Rattus norvegicus [2] = assay: Antiinflammatory activity in albino rat assessed as inhibition of carrageenan-induced paw edema at 0.28 mmol/kg, po administered 30 mins prior to carrageenan-challenge measured after 4 hrs relative to control; format: functional; outline: as §1
Rattus norvegicus [3] = assay: Gastrointestinal toxicity in albino rat carrageenan-induced paw edema model assessed as decrease in thickness of gastric mucosa with marked loss of mucosal membrane at areas of ulceration at 0.28 mmol/kg, po by hematoxylin and eosin staining-based light microscopic analysis; format: organism-based; conditions: in vivo
Outline: (§2)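 Rats were dosed orally at 0.28 mmol/kg, suspended in 0.5% aqueous CMC; vehicle-only animals served as controls. After ulcer scoring, stomach sections were stained with haematoxylin and eosin: acid-alcohol differentiation, then 1% eosin for 10 min. Sections were dehydrated, cleared in xylene, mounted and examined by light microscopy.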

Rattus norvegicus [4] = assay: Ulcerogenic activity in albino rat carrageenan-induced paw edema model assessed as ulcer index at 0.28 mmol/kg, po (reference value: 0.60 +/- 0.05); format: toxicity, organism-based; conditions: in vivo
Outline: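 Rats given the compound orally at 0.28 mmol/kg, suspended in 0.5% aqueous CMC; vehicle-only control, n = 4 per group. Gastric ulcers graded by area: I (<1 mm²), II (1–3 mm²), III (>3 mm²). Ulcer index = 1×(level I count) + 2×(level II) + 3×(level III). Mean ± SEM, one-way ANOVA versus control.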

Rattus norvegicus [5] = assay: Antiinflammatory activity in albino rat assessed as inhibition of carrageenan-induced paw edema at 0.28 mmol/kg, po administered 30 mins prior to carrageenan-challenge measured after 3 hrs relative to control; format: functional; outline: as §1
Rattus norvegicus [6] = assay: Antiinflammatory activity in albino rat assessed as inhibition of carrageenan-induced paw edema at 0.28 mmol/kg, po administered 30 mins prior to carrageenan-challenge measured after 5 hrs relative to control; format: functional; outline: as §1
Rattus norvegicus [7] = assay: Gastrointestinal toxicity in albino rat carrageenan-induced paw edema model assessed as loss of morphology of glandular structures at 0.28 mmol/kg, po by hematoxylin and eosin staining-based light microscopic analysis; format: organism-based; conditions: in vivo; outline: as §2
Rattus norvegicus [8] = assay: Antiinflammatory activity in albino rat assessed as inhibition of carrageenan-induced paw edema at 0.28 mmol/kg, po administered 30 mins prior to carrageenan-challenge measured after 1 hr relative to control; format: functional; outline: as §1
[9] = Induction of nitric oxide release in phosphate buffer at 10^-4 M at pH 7.4 after 1 hr by Griess colorimetric method in presence of N-acetylcysteine; format: physicochemical; conditions: pH 7.4, 1 h, 100 µM
Outline: (§3)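 Final drug concentration 10^-4 M, added from DMF into 1:1 50 mM phosphate buffer (pH 7.4)/MeOH containing 5 × 10^-4 M N-acetylcysteine, at 37 °C. Nitrite read with Griess reagent after 10 min at room temperature, absorbance at 546 nm. Calibration with sodium nitrite standards (10–80 nmol/ml). Reported as mol NO per mol, n = 4 reaction mixtures.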

[10] = Induction of nitric oxide release in phosphate buffer at 10^-4 M at pH 7.4 after 2 hrs by Griess colorimetric method in presence of N-acetylcysteine; format: physicochemical; conditions: pH 7.4, 2 h, 100 µM; outline: as §3
[11] = Induction of nitric oxide release in phosphate buffer at 10^-4 M at pH 7.4 after 3 hrs by Griess colorimetric method in presence of N-acetylcysteine; format: physicochemical; conditions: pH 7.4, 3 h, 100 µM; outline: as §3
[12] = Induction of nitric oxide release in phosphate buffer at 10^-4 M at pH 7.4 after 5 hrs by Griess colorimetric method in presence of N-acetylcysteine; format: physicochemical; conditions: pH 7.4, 5 h, 100 µM; outline: as §3
[13] = Induction of nitric oxide release in HCl buffer at 10^-4 M at pH 1 after 1 hr by Griess colorimetric method in presence of N-acetylcysteine; format: physicochemical; conditions: pH 1, 1 h, 100 µM
Outline: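 Same Griess nitrite procedure at 10^-4 M final drug with N-acetylcysteine at 37 °C, but with 0.1 N HCl (pH 1) in place of the pH 7.4 phosphate buffer. Absorbance at 546 nm against a sodium nitrite calibration curve.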

Rattus norvegicus [14] = assay: Gastrointestinal toxicity in albino rat carrageenan-induced paw edema model assessed as appearance of ulcer at 0.28 mmol/kg, po by hematoxylin and eosin staining-based light microscopic analysis; format: organism-based; conditions: in vivo; outline: as §2
Rattus norvegicus [15] = assay: Gastrointestinal toxicity in albino rat carrageenan-induced paw edema model assessed as capillary vasodilatation of lamina propria associated with accumulation of edema fluid at 0.28 mmol/kg, po by hematoxylin and eosin staining-based light microscopic analysis; format: organism-based; conditions: in vivo; outline: as §2
Rattus norvegicus [16] = assay: Gastrointestinal toxicity in albino rat carrageenan-induced paw edema model assessed as acute inflammatory cell infiltrating its whole thickness at 0.28 mmol/kg, po by hematoxylin and eosin staining-based light microscopic analysis; format: organism-based; conditions: in vivo; outline: as §2
[17] = Induction of nitric oxide release in phosphate buffer at 10^-4 M at pH 7.4 after 6 hrs by Griess colorimetric method in presence of N-acetylcysteine; format: physicochemical; conditions: pH 7.4, 6 h, 100 µM; outline: as §3
[18] = Induction of nitric oxide release in phosphate buffer at 10^-4 M at pH 7.4 after 4 hrs by Griess colorimetric method in presence of N-acetylcysteine; format: physicochemical; conditions: pH 7.4, 4 h, 100 µM; outline: as §3
Rattus norvegicus [19] = assay: Gastrointestinal toxicity in albino rat carrageenan-induced paw edema model assessed as severe atrophic gastritis and gland atrophy at 0.28 mmol/kg, po by hematoxylin and eosin staining-based light microscopic analysis; format: organism-based; conditions: in vivo; outline: as §2
Rattus norvegicus [20] = assay: Gastrointestinal toxicity in albino rat carrageenan-induced paw edema model assessed as apoptotic glandular epithelial cells at 0.28 mmol/kg, po by hematoxylin and eosin staining-based light microscopic analysis; format: organism-based, Epithelial cell; conditions: in vivo; outline: as §2
Rattus norvegicus [21] = assay: Gastrointestinal toxicity in albino rat carrageenan-induced paw edema model assessed as destruction of surface epithelium and epithelial lining of gastric pits at 0.28 mmol/kg, po by hematoxylin and eosin staining-based light microscopic analysis; format: organism-based, Stomach; conditions: in vivo; outline: as §2

SMILES | inhibition in vivo at 280 µmol/kg (Rattus norvegicus [1]) [%] | inhibition in vivo at 280 µmol/kg (Rattus norvegicus [2]) [%] | Activity (Rattus norvegicus [3]) | UI (Rattus norvegicus [4]) | inhibition in vivo at 280 µmol/kg (Rattus norvegicus [5]) [%] | inhibition in vivo at 280 µmol/kg (Rattus norvegicus [6]) [%] | inhibition in vivo at 280 µmol/kg (Rattus norvegicus [8]) [%] | Activity [9] [mol/mol] | Activity [10] [mol/mol] | Activity [11] [mol/mol] | Activity [12] [mol/mol] | Activity [13] | Activity (Rattus norvegicus [15]) | Activity (Rattus norvegicus [16]) | Activity [17] [mol/mol] | Activity [18] [mol/mol] | Activity (Rattus norvegicus [19]) | also measured
C=CCn1c(SCC(=O)Nc2ccc(C(C)=O)cc2)nnc1-c1ccc(OC)c(OC)c1 | 57 | 70 | Toxic | 2.45 | 58 | 64 | 56 |  |  |  |  |  |  |  |  |  |  | Activity (Rattus norvegicus [7]): Toxic
C=CCn1c(SCC(=O)Nc2ccc(/C(C)=N/O)cc2)nnc1-c1ccc(OC)c(OC)c1 | 56 | 79 |  | 0.25 | 70 | 79 | 53 | 0.13 | 0.16 | 0.32 | 0.27 | Not Active | Non-toxic | Non-toxic | 0.26 | 0.35 | Non-toxic | Activity (Rattus norvegicus [14]): Non-toxic
C=CCn1c(SCC(=O)Nc2ccc(/C(C)=N/O)cc2)nnc1-c1cc(OC)c(OC)c(OC)c1 | 53 | 72 |  | 0.75 | 62 | 64 | 49 | 0.11 | 0.15 | 0.19 | 0.18 | Not Active |  |  | 0.16 | 0.24 |  | 
CCn1c(SCC(=O)Nc2ccc(/C(C)=N/O)cc2)nnc1-c1ccccc1 | 57 | 77 |  | 1.18 | 65 | 66 | 54 | 0.11 | 0.17 | 0.2 | 0.14 | Not Active |  |  | 0.12 | 0.21 |  | 
COc1ccc2c(c1)c(CC(=O)O)c(C)n2C(=O)c1ccc(Cl)cc1 [INDOMETHACIN] | 67 | 83 | Toxic | 63.34 | 74 | 87 | 51 |  |  |  |  |  | Toxic | Toxic |  |  | Toxic | Activity (Rattus norvegicus [20]): Toxic; Activity (Rattus norvegicus [21]): Toxic
